Most compounds without a hit are left out; they make up all but 10% or so of the library.
Lmaj promast – reduces viability of Leishmania major promastigotes; actives 9% (n = 200,000); inhibition, % at 10 µM; AID 1063; resazurin fluorescence viability; in the data active = inhibition above about 50%;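 also: promastigotes grown with compound for 44 hours at 28 °C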
PMI act hi M6P – increases human PMI activity with near-saturating mannose 6-phosphate; coupled PMI enzyme assay, resazurin fluorescence, 20 min; stronger effect = higher value; 1 = untreated enzyme, 0 = substrate-free blank; activation factor at 20 µM; P34949; actives 0.34% (n = 190,000);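 active = activation factor of 2 or more at 20 µM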
Target sequence (P34949 whole entry, looked up): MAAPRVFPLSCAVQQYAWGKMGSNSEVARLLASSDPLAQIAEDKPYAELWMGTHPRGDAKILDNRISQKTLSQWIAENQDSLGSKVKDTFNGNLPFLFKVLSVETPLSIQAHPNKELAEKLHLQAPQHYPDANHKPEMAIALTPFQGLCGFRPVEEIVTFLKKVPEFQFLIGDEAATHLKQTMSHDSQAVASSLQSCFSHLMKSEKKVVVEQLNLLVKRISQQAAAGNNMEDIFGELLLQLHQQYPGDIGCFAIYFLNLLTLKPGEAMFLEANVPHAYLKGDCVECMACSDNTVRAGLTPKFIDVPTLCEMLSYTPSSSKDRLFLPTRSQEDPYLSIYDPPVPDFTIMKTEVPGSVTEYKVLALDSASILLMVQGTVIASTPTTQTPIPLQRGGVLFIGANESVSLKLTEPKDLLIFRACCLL
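Test system: human PMI in coupled enzyme assay; Input: PMI at 15 ng/mL final; Medium: HEPES buffer, pH 7.4; Schedule: 20 min incubation at room temperature; Technique: resorufin fluorescence at Ex 544/Em 590 nm; Compound: 20 µM single dose; Probe or stimulus: Near-saturating mannose-6-phosphate, 1.0 mM.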
WT yeast gro inh – growth inhibition of WT yeast, mitochondrial fusion screen; inhibition, % at 10 µM; actives 2.1% (n = 190,000); AID 1362; mitochondrial fusion phenotypic screen, WT strain; in the data active = inhibition above about 58%; tested in S. cerevisiae
PMI act – phosphomannose isomerase (human) activation | activation factor at 20 µM | P34949 | actives 0.005% (n = 190,000) | purified human PMI, coupled resazurin fluorescence, 20 min; stronger effect = higher value; 1 = vehicle control, 0 substrate-free wells;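 active = activation factor of 2 or more at 20 µM, relative to plate controls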
Diaph act CS – diaphorase activation or chemical reduction counter-screen; Diaphorase/resazurin coupled assay, resorufin fluorescence, 16 min; stronger effect = higher value; 1 = vehicle wells, 0 = NADH-free wells; activation factor at 20 µM; AID 1229; actives 0.005% (n = 190,000);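 active = diaphorase activity raised at least twofold by the compound at 20 µM; inactive = activation factor below 2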
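Material: Clostridium kluyveri diaphorase, purified enzyme; Quantity: enzyme 0.07 U/mL final; Medium: HEPES pH 7.4 buffer with MgCl2 and Tween 20; Dosing: single compound dose of 20 µM, 1% DMSO final; Schedule: 16 min reaction at room temperature; Measured by: red resorufin fluorescence at 544/590 nm excitation/emission.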
L major 1uM – L. major promastigote growth inhibition, 1 uM repeat | shares compounds with Lmaj promast | resazurin fluorescence, 48 h | inhibition, % at 1 µM | actives 13% (n = 1,100);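 active = inhibition above about 50% in both repeat tests, limit read from the data; inconclusive = one repeat under the set limit, the other over it; inactive = both repeats under the set limit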
Each line names hits and unclear results; the compound was inactive in the other large screens (follow-up assays come after a bar, where shown).

CC(C)N1C(=O)CC2(CC[N+](C)(CCOC(=O)C(O)(c3ccccc3)c3ccccc3)CC2)C1=O (stereo not given)	Lmaj promast 93 | L major 1uM inactive
CC(C)(C)c1ccc(C(=O)C2CCCN(C3CCC3)C2)cc1 (stereo not given)	Lmaj promast 93 | L major 1uM 80
Cc1ccc(Cc2c(C)nc3nc(SCC(=O)N4CCC5(CC4)OCCO5)nn3c2C)cc1	none
O=c1[nH]c2ccccc2n1C1CCN(CCCC(c2ccc(F)cc2)c2ccc(F)cc2)CC1	Lmaj promast 83, WT yeast gro inh 70 | L major 1uM inactive
C[n+]1c(-c2ccccc2)cc(CCCCc2cc(-c3ccccc3)[n+](C)c(-c3ccccc3)c2)cc1-c1ccccc1	Lmaj promast 100 | L major 1uM 95
Cc1cccc(C)c1OP(N)(=O)OCC(F)(F)F (stereo not given)	Lmaj promast 68 | L major 1uM inactive
CCOC(=O)c1c(C)n(Cc2ccco2)c2c1cc(O)c1ccccc12	none
CN1/C(=C\C=C\C2=[N+](C)c3ccc4ccccc4c3C2(C)C)C(C)(C)c2ccccc21	Lmaj promast 98 | L major 1uM 101
O=C1C=C2C=C[C@H]3C[C@]2(O1)[C@@H]1CCCCN13	Lmaj promast 51 | L major 1uM inactive
CC(Cc1ccccc1)NCc1ccccc1O (stereo not given)	none
CCN(CC)CCOC(=O)C(O)(c1ccccc1)c1ccccc1	none
CCNC(=O)[C@H]1O[C@@H](n2cnc3c(N)ncnc32)[C@H](O)[C@@H]1O	none (no result: Lmaj promast)
CC(=O)c1ccc2c(c1)C1C(Cl)C(Sc3ccccc3[N+](=O)[O-])CC1C(c1ccccc1[N+](=O)[O-])N2 (stereo not given)	Lmaj promast 54 | L major 1uM inactive
CCCCOc1ccc(CC2C(=O)N(C)C(=O)N(C)C2=O)cc1	none
CCCC(=O)OCC[N+](C)(C)C	none
COc1ccc(OCC#CCN2CCC(C)CC2)cc1	none
Cc1c(P(=S)(c2ccccc2)c2ccccc2)[n+]2ccccc2n1C	Lmaj promast 73 | L major 1uM inactive
COc1ccc(-c2nc3ccccc3c(=O)n2-c2ccc(OC)cc2)cc1	none
O=C(c1ccc(Cl)cc1)C1CCCN(Cc2ccon2)C1 (stereo not given)	none
C=CC(C)C(C(=O)c1ccccc1)N(C)C (stereo not given)	none
CSc1ccc(CNC2CN3CCC2CC3)cc1 (stereo not given)	Lmaj promast 100 | L major 1uM 66
NC(=O)c1cn(C2OC(CO)C(O)C2O)c2ncnc(N)c12 (stereo not given)	Lmaj promast 99 | L major 1uM 97
COc1ccc(-c2cc(-c3ccccc3)[n+](C)c(-c3ccccc3)c2)cc1	Lmaj promast 100 | L major 1uM inactive
Nc1ccc(C2(c3ccc(N)cc3)CN3CCC2CC3)cc1	none
O=C1C2CCN(CC2)C1Cc1ccc(OCCOc2ccccc2)cc1 (stereo not given)	Lmaj promast 100 | L major 1uM 97
CCOC(C(=O)OCCC[N+](C)(CC)CC)(c1ccccc1)c1ccccc1	none
C=CCN1C(=O)/C(=C\c2ccc(N3CCOCC3)o2)C(=O)NC1=S	none
CCOC(=O)CC(NC(=O)C(Cc1ccc(N(CCCl)CCCl)cc1)NC(C)=O)C(=O)OCC (stereo not given)	none (no result: PMI act hi M6P, PMI act, Diaph act CS)
CCN1CC=C(c2c[nH]c3ccccc23)CC1	Lmaj promast 99 | L major 1uM inactive
COC(=O)C1CN(C#N)N(c2ccc(Cl)cc2)C12c1ccccc1-c1ccccc12 (stereo not given)	Lmaj promast 100, WT yeast gro inh 74 | L major 1uM 101
CN1C[C@H](CNC(=O)OCc2ccccc2)C[C@@H]2c3cccc4c3c(cn4C)C[C@H]21	Lmaj promast 69 | L major 1uM inactive
O=c1c2ccccc2nc(Cc2ccccc2)n1-c1ccc(O)cc1	none
CN1CCN(/N=C/c2c(O)n(C)c(=O)n(C)c2=O)CC1	none (no result: PMI act hi M6P, PMI act, Diaph act CS)
Cc1ccc[n+](CC(O)Cn2c3ccccc3c3ccccc32)c1 (stereo not given)	none
Cc1cccc(OP(=O)(Nc2cccnc2)Oc2cccc(C)c2)c1	Lmaj promast 92 | L major 1uM inconclusive
O=C1OCCC1NC1=NCCC1 (stereo not given)	none
O=C(N=Nc1c(O)[nH]c(=O)[nH]c1=O)C1COc2cc3ccccc3cc2O1 (stereo not given)	none
CC1(C)C[C@H]2C=C(C=O)[C@]3(C=O)C[C@]3(C)[C@H]2C1	Lmaj promast 84 | L major 1uM inactive
Cc1cc(C)nc(N2Cc3ccccc3C2=N)n1	Lmaj promast 50 | L major 1uM inactive
COC(=O)CSC1=NN1c1cc(C)nc(N)n1	none
CCNC(=O)NC(=O)C(C)OC(=O)c1c(C)nn(Cc2ccccc2Cl)c1Cl (stereo not given)	Lmaj promast 51 | L major 1uM inactive
Cc1ccc(C2=NC(C)(C)N3C2C3c2ccc([N+](=O)[O-])cc2)cc1 (stereo not given)	Lmaj promast 57 | L major 1uM inactive
CC(C)OP(=O)(OC(C)C)C(NCc1ccccc1)c1ccccc1 (stereo not given)	none
CCOP(=S)(NN(Cc1ccccc1)C(=O)c1ccccc1)OCC	Lmaj promast 89 | L major 1uM inactive
Cc1nc2c(=O)n(C)c(=O)nc-2n(C)n1	Lmaj promast 101 | L major 1uM 101
CN(C)/C=C/C(=O)C(Cl)(Cl)Cl	none
COc1ccc(C(=O)C2CCCN(Cc3ccc(C)s3)C2)c(OC)c1 (stereo not given)	Lmaj promast 80 | L major 1uM inactive
CCOC(=O)N1CCC(NC(=O)CCc2nc(C3=CCN(C)CC3)no2)CC1	none

From PubChem
